Assay results from ChEMBL document CHEMBL1157034, “Synthesis of 1-benzyl-3-(5-hydroxymethyl-2-furyl)selenolo[3,2-c]pyrazole derivatives as new anticancer agents” (Eur J Med Chem, 2010).

Key:
NCI-H226 = experiment: Antitumor activity against human NCI-H226 cells after 48 hrs by MTT assay; type: functional, cell-based; conditions: NCI-H226, 48 h
In short: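 Cells grown at 37 °C in humidified 5% CO2, seeded at 1×10^4 cells/well, and allowed to attach for 24 h. They were then exposed to a range of concentrations for 48 h, washed with PBS, and given 1 mg/ml MTT for 2 h. Formazan was dissolved in DMSO and read at 570 nm.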

ACHN = experiment: Antitumor activity against human ACHN cells after 48 hrs by MTT assay; type: functional, cell-based

IC50 (NCI-H226): 25 µM
IC50 (ACHN): 0.3 µM
SMILES: OCc1ccc(-c2nn(Cc3ccccc3)c3ccccc23)o1
